Bioassay records: PubChem BioAssay, several laboratories
A selection: hits, their analogues and other compounds. The true share with any hit is near 3.1%.
UBC9 SUMO inh = blocks human SUMOylation mediated by UBC9; HTRF SUMOylation assay, SAE1/SAE2 + UBC9, in vitro; P63279; inhibition, % at 35 µM; actives 0.36% (n = 290,000); in the data active = inhibition above about 50%, passing the limit was not always enough
Target sequence (P63279 whole entry, looked up): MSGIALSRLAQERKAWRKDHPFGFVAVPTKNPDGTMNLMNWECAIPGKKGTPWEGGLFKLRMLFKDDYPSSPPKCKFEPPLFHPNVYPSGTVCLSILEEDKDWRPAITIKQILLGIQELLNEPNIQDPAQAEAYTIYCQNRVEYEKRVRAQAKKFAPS
PHOSPHO1 inh = inhibitors of human PHOSPHO1 phosphatase | Q8TCT1 | recombinant PHOSPHO1, absorbance phosphatase assay | inhibition, % at 13.3 µM | actives 1.1% (n = 290,000); in the data active = inhibition above about 60%
Target sequence (Q8TCT1 whole entry, looked up): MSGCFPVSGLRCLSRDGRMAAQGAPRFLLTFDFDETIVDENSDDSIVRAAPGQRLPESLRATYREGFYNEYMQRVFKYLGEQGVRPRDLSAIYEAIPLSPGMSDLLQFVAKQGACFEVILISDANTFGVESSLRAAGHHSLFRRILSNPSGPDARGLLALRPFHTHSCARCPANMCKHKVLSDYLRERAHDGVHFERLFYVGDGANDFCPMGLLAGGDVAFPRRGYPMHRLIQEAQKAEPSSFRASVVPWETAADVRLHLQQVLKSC
VIM-2 inh = inhibitors of Pseudomonas aeruginosa VIM-2 metallo-beta-lactamase. purified VIM-2, nitrocefin hydrolysis, epi-absorbance fluorescence. inhibition, % at 5.6 µM. AID 1527. actives 0.89% (n = 290,000);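 active = inhibition above the mean of all tested compounds plus 3 SD, cutoff set per screening run, cut at about 7.5% in these data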;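 also: red hydrolysis product quenches plate fluorescence so inhibitors raise well fluorescence; 0% = enzyme with DMSO and 100% = DMSO without enzyme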
IMP-1 inh = inhibitors of Pseudomonas aeruginosa IMP-1 metallo-beta-lactamase. actives 0.45% (n = 290,000). purified IMP-1, nitrocefin hydrolysis, epi-absorbance fluorescence. inhibition, % at 5.6 µM;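 active = inhibition above the mean plus 3 SD of all compounds in the same screening run, cut at about 4.5% in these data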;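 also: 0% = IMP-1 with DMSO and 100% = DMSO wells lacking enzyme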
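Material – recombinant IMP-1 enzyme, purified · Amount – IMP-1 0.2 nM before substrate addition · Medium – HEPES buffer pH 7.1 with ZnSO4 and Brij 35 · Timing – 25 °C, 15 min preincubation, 25 min reaction · Measured by – plate fluorescence quenching by hydrolysis product, ex 480/em 530 nm · Read-out – percent enzyme inhibition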
core dimer inh = blocks dimerization of HCV core protein; TR-FRET GST/Flag-core106 dimerization, 1536-well; actives 0.33% (n = 300,000); inhibition, % at 5 µM;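 active = inhibition above the mean of all tested compounds plus 3 SD, set per screening campaign, cut at about 45% in these data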
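Test system: GST/Flag-tagged HCV core106 proteins; Medium: KF-containing HEPES buffer, pH 7.45, DTT, CHAPS, BSA; Times: compound-protein-antibody incubation 4 h at 22.5 °C; Detection: TR-FRET 671 and 617 nm emission; Benchmarks: wells lacking GST-core106 and wells with excess unlabelled core106.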
HCV NS3 hel inh = inhibitors of Hepatitis C virus NS3 helicase. inhibition, % at 10.9 µM. NS3 helicase DNA unwinding, Cy5 molecular beacon fluorescence. actives 0.56% (n = 290,000);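 active = inhibition above the mean of all tested compounds plus 3 SD, set per campaign, cut at about 35% in these data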;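 also: 0% = DMSO wells and 100% = thioflavine S control wells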
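Assay system – hepatitis C virus NS3 helicase domain fragment enzyme · Buffer or medium – MOPS pH 6.5, MgCl2, DTT, Tween20, BSA · Reagent – Cy5/quencher beacon DNA duplex and ATP to start · Compound – single 10.9 µM dose · Timing – 1 h at 25 °C · Technique – Cy5 beacon fluorescence read at start and 1 h · Measure – % inhibition of unwinding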
* = called active by the depositor.

What do the screens show for `O=C(COC(=O)CCOc1ccccc1)NCc1ccco1`?
UBC9 SUMO inh: 18; PHOSPHO1 inh: 6; VIM-2 inh: -2; IMP-1 inh: -3; core dimer inh: 62*; HCV NS3 hel inh: 8

What do the screens show for `OC[C@H](O)[C@H](O)[C@@H](O)[C@@H](O)[C@@H]1SC(c2ccccc2)=NN1c1ccccc1`?
UBC9 SUMO inh: -2; PHOSPHO1 inh: -35; VIM-2 inh: -3; IMP-1 inh: -3; core dimer inh: -8; HCV NS3 hel inh: 2

What do the screens show for `O=C(COc1cc2oc(=O)c3c(c2cc1Cl)CCC3)Nc1ccccn1`?
UBC9 SUMO inh: 16; PHOSPHO1 inh: 24; VIM-2 inh: 6; IMP-1 inh: -1; core dimer inh: -2; HCV NS3 hel inh: 14

Results for Cc1ccc(C(=O)NCC(=O)Nc2ccncc2)s1 ?
UBC9 SUMO inh: 6; PHOSPHO1 inh: 38; VIM-2 inh: -4; IMP-1 inh: -2; core dimer inh: -3; HCV NS3 hel inh: 4

Results for CCOC(=O)c1ccc2c(c1)nc(SCC(=O)c1cc3ccccc3o1)n2CC ?
UBC9 SUMO inh: 17; PHOSPHO1 inh: 90*; VIM-2 inh: -4; IMP-1 inh: 3; core dimer inh: 21; HCV NS3 hel inh: 3

Results for O=C(Nc1ccc(F)cc1)c1ccc(NC(=O)C2CCCO2)cc1 (stereo unspecified) ?
UBC9 SUMO inh: 16; PHOSPHO1 inh: 23; VIM-2 inh: -3; IMP-1 inh: 7.7*; core dimer inh: -2; HCV NS3 hel inh: 5

Results for O=C(COC(=O)CCN1C(=O)/C(=C\C=C\c2ccccc2)SC1=S)Nc1ccc(Br)cc1 ?
UBC9 SUMO inh: 32; PHOSPHO1 inh: 22; VIM-2 inh: -3; IMP-1 inh: 5.5*; core dimer inh: 14; HCV NS3 hel inh: 4

How did O=S(=O)(c1ccccc1)c1nc(-c2ccccc2)oc1NCc1cccnc1 do in these assays?
UBC9 SUMO inh: -11; PHOSPHO1 inh: -14; VIM-2 inh: -1; IMP-1 inh: -2; core dimer inh: 2; HCV NS3 hel inh: 0

Results for Nn1c(SCC(=O)NCCN2C(=O)CSC2=O)nnc1-c1ccc(OC(F)F)cc1 ?
core dimer inh: 1

Results for O=C(Nc1ccc(F)c(Cl)c1)N1CCCCCC1 ?
UBC9 SUMO inh: -4; PHOSPHO1 inh: 41; VIM-2 inh: -1; IMP-1 inh: -4; core dimer inh: -22; HCV NS3 hel inh: 6

Results for CC(=O)Nc1cccc(NC(=O)Nc2ccc(C(C)=O)cc2)c1 ?
UBC9 SUMO inh: 12; PHOSPHO1 inh: -14; VIM-2 inh: -1; IMP-1 inh: -4; core dimer inh: 0; HCV NS3 hel inh: 4

How did O=C(C[n+]1cccc(CNC(=O)c2ccc(OC(F)F)cc2)c1)c1ccccc1 do in these assays?
UBC9 SUMO inh: 10; PHOSPHO1 inh: 61*; VIM-2 inh: 0; IMP-1 inh: -1; core dimer inh: -4; HCV NS3 hel inh: -21

What do the screens show for `CN(CC(=O)Nc1n[nH]c(=S)s1)S(=O)(=O)c1cccc2cccnc12`?
UBC9 SUMO inh: -3; PHOSPHO1 inh: 60*; VIM-2 inh: -5; IMP-1 inh: -3; core dimer inh: 9; HCV NS3 hel inh: 18

What do the screens show for `Cc1cccc2c(-c3ccccc3)cc(=O)[nH]c12`?
UBC9 SUMO inh: 0; PHOSPHO1 inh: -35; VIM-2 inh: 1; IMP-1 inh: -1; core dimer inh: 0; HCV NS3 hel inh: 5

How did CC1=C(C#N)c2nc(N)c(C#N)c(C)c2/C1=C\c1ccc(OCC(=O)O)c(Cl)c1 do in these assays?
UBC9 SUMO inh: 19; PHOSPHO1 inh: 71*; VIM-2 inh: 1; IMP-1 inh: -1; core dimer inh: 2; HCV NS3 hel inh: 31

Results for CSCC[C@H](NC(=O)N1CCn2c1nc1ccccc12)C(=O)NCc1ccc(F)cc1 ?
UBC9 SUMO inh: -12; PHOSPHO1 inh: 49; VIM-2 inh: -2; IMP-1 inh: 51*; core dimer inh: -14; HCV NS3 hel inh: 24

What do the screens show for `COc1ccccc1Nc1nnc(SCC(=O)c2cc(C)n(CC3CCCO3)c2C)s1` (stereo unspecified)?
UBC9 SUMO inh: 23; PHOSPHO1 inh: 93*; VIM-2 inh: 0; IMP-1 inh: -1; core dimer inh: 10; HCV NS3 hel inh: 0

How did Cc1noc(/C=C/c2ccco2)c1S(=O)(=O)N1CCC(C(=O)N2CCc3ccccc3C2)CC1 do in these assays?
UBC9 SUMO inh: 35; PHOSPHO1 inh: 30; VIM-2 inh: -2; IMP-1 inh: -2; core dimer inh: 48*; HCV NS3 hel inh: 16

What do the screens show for `CCOc1ccccc1C(=O)NC(C(=O)Nc1cccnc1)C(C)C` (stereo unspecified)?
UBC9 SUMO inh: 3; PHOSPHO1 inh: 20; VIM-2 inh: -2; IMP-1 inh: -3; core dimer inh: 1; HCV NS3 hel inh: 9

What do the screens show for `O=C1c2ccccc2C(Nc2ccc3c(c2)OCO3)N1Cc1ccc2c(c1)OCO2` (stereo unspecified)?
UBC9 SUMO inh: -11; PHOSPHO1 inh: -12; VIM-2 inh: -3; IMP-1 inh: -5; core dimer inh: 50*; HCV NS3 hel inh: 9

What do the screens show for `CCOC(=O)c1cc(=O)c2ccc(OCC(=O)Nc3ccc(F)cc3)cc2o1`?
UBC9 SUMO inh: 14; PHOSPHO1 inh: -1; VIM-2 inh: -1; IMP-1 inh: 1; core dimer inh: 4; HCV NS3 hel inh: -1

Results for c1ccc(Cc2nnc3sc(C4COc5ccccc5O4)nn23)cc1 (stereo unspecified) ?
UBC9 SUMO inh: 4; PHOSPHO1 inh: -19; VIM-2 inh: 0; IMP-1 inh: -1; core dimer inh: 10; HCV NS3 hel inh: 3

How did N/N=C(/Cc1nc2ccccc2[nH]1)c1ccc([N+](=O)[O-])cc1 do in these assays?
UBC9 SUMO inh: -8; PHOSPHO1 inh: -2; VIM-2 inh: -4; IMP-1 inh: -3; core dimer inh: 3; HCV NS3 hel inh: 25

What do the screens show for `NC(=O)CC(NC(=O)Cc1ccc(Br)cc1)c1ccc(NCCc2ccc(F)cc2)c([N+](=O)[O-])c1` (stereo unspecified)?
UBC9 SUMO inh: 45; PHOSPHO1 inh: 16; core dimer inh: 13

What do the screens show for `COCCn1c(SCC(=O)c2ccc3c(c2)OCCO3)nnc1-c1ccco1`?
UBC9 SUMO inh: 24; PHOSPHO1 inh: 2; VIM-2 inh: 1; IMP-1 inh: -2; core dimer inh: -1; HCV NS3 hel inh: 2

What do the screens show for `COc1ccc(CN2C(=O)Cc3c2nc(N)c2c(N)nc(N4CCOCC4)c(C#N)c32)cc1`?
UBC9 SUMO inh: 101*; PHOSPHO1 inh: 30; VIM-2 inh: -5; IMP-1 inh: -2; core dimer inh: 12; HCV NS3 hel inh: 7

How did O=[N+]([O-])c1ccc(Cl)c(/C=N/n2c(C3CCCCC3)n[nH]c2=S)c1 do in these assays?
UBC9 SUMO inh: 8; PHOSPHO1 inh: 103*; VIM-2 inh: -4; IMP-1 inh: 0; core dimer inh: -5; HCV NS3 hel inh: -6
